# ChEMBL document CHEMBL1165908, “Novel benzimidazole-pyrimidine conjugates as potent antitumor agents” (Eur J Med Chem, 2010)
# Where a name gives a salt, the structure may show the parent alone.
# Key:
# KB = assay: Cytotoxicity against human KB cells after 3 days by MTT assay; format: functional, cell-based; conditions: 72 h
# How it was run: (§1)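 Cells grown in RPMI 1640 with 10% fetal calf serum, plated at 2 × 10^4 cells, held 12 h at 37 °C in 5% CO2, then exposed to test sample for 3 days at 37 °C. MTT added for 4 h, formazan dissolved in DMSO, absorbance read at 570 nm. IC50 taken as 50% growth inhibition relative to untreated control; each experiment run at least 3 times.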
# SK-OV-3 = assay: Cytotoxicity against human SKOV3 cells after 3 days by MTT assay; format: functional, cell-based; conditions: SK-OV-3, 72 h; how it was run: as §1
# SF-268 = assay: Cytotoxicity against human SF268 cells after 3 days by MTT assay; format: functional, cell-based; conditions: SF-268, 72 h; how it was run: as §1
# NCI-H460 = assay: Cytotoxicity against human NCI-H460 cells after 3 days by MTT assay; format: functional, cell-based; conditions: NCI-H460, 72 h; how it was run: as §1
# [1] = Cytotoxicity against human RKOp27 cells after 3 days by MTT assay; format: functional, cell-based; conditions: RKOp27, 72 h; how it was run: as §1
# HL-60 = assay: Cytotoxicity against human HL60 cells after 3 days by MTT assay; format: functional, cell-based; conditions: HL-60, 72 h
# U-937 = assay: Cytotoxicity against human U937 cells after 3 days by MTT assay; format: functional, cell-based; conditions: U-937, 72 h; how it was run: as §1
# K562 = assay: Cytotoxicity against human K562 cells after 3 days by MTT assay; format: functional, cell-based; conditions: K562, 72 h; how it was run: as §1
# G-361 = assay: Cytotoxicity against human G361 cells after 3 days by MTT assay; format: functional, cell-based; conditions: G-361, 72 h; how it was run: as §1
# SK-MEL-28 = assay: Cytotoxicity against human SK-MEL-28 cells after 3 days by MTT assay; format: functional, cell-based; conditions: SK-MEL-28, 72 h; how it was run: as §1
# GOTO = assay: Cytotoxicity against human GOTO cells after 3 days by MTT assay; format: functional, cell-based; conditions: 72 h; how it was run: as §1
# NB1 = assay: Cytotoxicity against human NB-1 cells after 3 days by MTT assay; format: functional, cell-based; conditions: NB1, 72 h; how it was run: as §1
# [2] = Toxicity in ip dosed mouse assessed as mortality after 24 hrs; format: organism-based; conditions: in vivo
# How it was run: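 Lorke two-phase design in mice, single intraperitoneal dose per group. Phase 1: three groups of three animals, each group one dose, observed 24 h for mortality and general behaviour. Phase 2: 3–4 groups of one mouse, doses chosen from phase 1 findings, observed 24 h. LD50 taken as geometric mean of lowest lethal dose and highest non-lethal dose; reported in mg/kg.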
Structure (SMILES),IC50 (KB),IC50 (SK-OV-3),IC50 (SF-268),IC50 (NCI-H460),IC50 [1],IC50 (HL-60),IC50 (U-937),IC50 (K562),IC50 (G-361),IC50 (SK-MEL-28),IC50 (GOTO),IC50 (NB1),LD50 at 24 h [2]
N#Cc1c(NC(N)=O)nc(SCc2nc3ccccc3[nH]2)nc1-c1ccccc1,9.6 nM,6.75 nM,3.37 nM,14.7 nM,2.5 nM,2.9 nM,3.37 nM,4.54 nM,2.55 nM,4.8 nM,11.3 nM,7.35 nM,347 mg/kg
CNc1nc(SCc2nc3ccccc3[nH]2)nc(-c2ccccc2)c1C#N,2.7 nM,3 nM,3.2 nM,3.2 nM,3.7 nM,6.57 nM,19.2 nM,13.2 nM,12.5 nM,2.87 nM,3.28 nM,4.46 nM,302 mg/kg
N#Cc1c(NNC(N)=S)nc(SCc2nc3ccccc3[nH]2)nc1-c1ccccc1,3 nM,3 nM,3.37 nM,3.37 nM,3.2 nM,4.54 nM,3 nM,8.9 nM,3.96 nM,3.2 nM,2.55 nM,5.81 nM,345 mg/kg
N#Cc1c(Nc2nccs2)nc(SCc2nc3ccccc3[nH]2)nc1-c1ccccc1,14.7 nM,5.81 nM,2.55 nM,3.37 nM,3.2 nM,11.9 nM,3.8 nM,14.7 nM,11.9 nM,8.9 nM,5.1 nM,3.2 nM,349 mg/kg
N#Cc1c(Nc2ccccn2)nc(SCc2nc3ccccc3[nH]2)nc1-c1ccccc1,7.35 nM,5.81 nM,6.75 nM,2.8 nM,3.8 nM,20 nM,2.55 nM,7 nM,8.9 nM,8.9 nM,2.5 nM,3.9 nM,367 mg/kg
CN1CCN(c2nc(SCc3nc4ccccc4[nH]3)nc(-c3ccccc3)c2C#N)CC1,2.7 nM,1600 nM,6.9 nM,2.84 nM,5.4 nM,2.8 nM,6.75 nM,2.4 nM,14.7 nM,20 nM,3.37 nM,2.4 nM,384 mg/kg
N#Cc1c(Cl)nc(SCc2nc3ccccc3[nH]2)nc1-c1ccccc1,3.7 nM,3.37 nM,3.2 nM,3.28 nM,4.38 nM,4.46 nM,4.46 nM,11.3 nM,12.5 nM,3.28 nM,8.62 nM,2.87 nM,313 mg/kg
N#Cc1c(-c2ccccc2)nc(SCc2nc3ccccc3[nH]2)nc1N1CCNCC1,2.87 nM,2.63 nM,20000 nM,7.35 nM,5.81 nM,4 nM,5.81 nM,4.38 nM,2.5 nM,2.6 nM,3.7 nM,6.75 nM,300 mg/kg
N#Cc1c(NC(N)=S)nc(SCc2nc3ccccc3[nH]2)nc1-c1ccccc1,3.2 nM,7.81 nM,3.37 nM,3.37 nM,2.63 nM,5.81 nM,20 nM,11.9 nM,5.81 nM,4.8 nM,4.8 nM,11.9 nM,327 mg/kg
N#Cc1c(O)nc(SCc2nc3ccccc3[nH]2)nc1-c1ccccc1,6.2 nM,2.55 nM,3.2 nM,2.5 nM,6.09 nM,2.55 nM,3.28 nM,4.63 nM,3.43 nM,7.7 nM,7.81 nM,6.57 nM,345 mg/kg
CCNc1nc(SCc2nc3ccccc3[nH]2)nc(-c2ccccc2)c1C#N,7.35 nM,7.35 nM,7.35 nM,2.87 nM,7.35 nM,3.96 nM,2.63 nM,4.38 nM,4.38 nM,5.3 nM,3.96 nM,2.63 nM,325 mg/kg
N#Cc1c(Nc2ccncc2)nc(SCc2nc3ccccc3[nH]2)nc1-c1ccccc1,3.2 nM,4.46 nM,2.4 nM,2.77 nM,5.81 nM,2.77 nM,7.35 nM,10 nM,2.55 nM,4.46 nM,2.55 nM,6.75 nM,316 mg/kg
N#Cc1c(NN)nc(SCc2nc3ccccc3[nH]2)nc1-c1ccccc1,2.55 nM,2.7 nM,2.77 nM,2.6 nM,2.55 nM,11.9 nM,3.9 nM,14.7 nM,14.7 nM,3 nM,2.68 nM,5.4 nM,344 mg/kg
N#Cc1c(-c2ccccc2)nc(SCc2nc3ccccc3[nH]2)nc1N1CCN(C(=O)c2ccccc2)CC1,3 nM,4 nM,2.8 nM,3.2 nM,2.55 nM,6.75 nM,2.68 nM,3.4 nM,2.4 nM,8.9 nM,8.62 nM,7.35 nM,327 mg/kg
ClCc1nc2ccccc2[nH]1,–,–,–,–,–,–,–,–,–,–,–,–,253 mg/kg
CCCCCOC(=O)Nc1nc(=O)n([C@@H]2O[C@H](C)[C@@H](O)[C@H]2O)cc1F [CAPECITABINE],–,–,–,–,4330 nM,–,–,–,–,–,–,–,–
Nc1ccn([C@@H]2O[C@H](CO)[C@@H](O)[C@@H]2O)c(=O)n1 [CYTARABINE],–,–,7680 nM,–,–,–,–,–,–,–,–,–,–
COc1cccc2c1C(=O)c1c(O)c3c(c(O)c1C2=O)C[C@@](O)(C(=O)CO)C[C@@H]3O[C@H]1C[C@H](N)[C@H](O)[C@H](C)O1 [DOXORUBICIN],–,4160 nM,–,–,–,–,–,6.12 nM,–,–,–,–,–
O=c1[nH]cc(F)c(=O)[nH]1 [FLUOROURACIL],4460 nM,–,–,–,–,–,–,–,–,–,–,–,–
Nc1ccn([C@@H]2O[C@H](CO)[C@@H](O)C2(F)F)c(=O)n1 [GEMCITABINE HYDROCHLORIDE],–,–,–,2130 nM,–,–,–,–,–,–,–,–,–
